Measurements collected from several papers.
Each line is one published result; the experiments were not run side by side.
Target: Mitogen-activated protein kinase 11 (MAPK11, Homo sapiens, UniProt Q15759)

SMILES	test	conditions	remaining binding
O=C(c1ccc(Nc2ncc(Cl)c(-c3cc4ccccc4s3)n2)cc1)N1CCC(N2CCCC2)CC1	binding, competition with immobilised ligand	1 µM	82%
CC(C)(C)c1ccc(-c2nc(CBr)nn2-c2cccc(O)c2)cc1	cell-free assay, competition with immobilised ligand	10 µM	99%
c1cncc(-c2cccc(Nc3nccc(NC4CCCCC4)n3)c2)c1	binding, competition with immobilised ligand	10 µM	89%
COc1cc(-c2cn(C3CCc4ccccc4N(CC(F)(F)F)C3=O)nn2)ccc1-n1ccc(C)n1 (stereo not shown)	cell-free assay, competition with immobilised ligand	1 µM	82%
N#Cc1ccccc1CSc1nnc2c(n1)[nH]c1ccccc12	binding, competition with immobilised ligand	10 µM	94%
CCS(=O)(=O)c1cc2cc(C[C@@](O)(CC(C)(C)c3ccc(F)cc3C(N)=O)C(F)(F)F)[nH]c2cn1	cell-free assay, competition with immobilised ligand	1 µM	100%
C[C@H]1CCN(c2nccc(-c3cnn4ncccc34)n2)C1	binding, competition with immobilised ligand	1 µM	55%
COc1cnc(Nc2cccc(S(N)(=O)=O)c2)nc1N1CCN(c2ccccc2)CC1	binding, competition with immobilised ligand	1 µM	100%
C=CC(=O)N1CCC(C(=O)NCC(=O)N2CCN(c3nc(-c4cnc(N)nc4C(F)F)nc(N4CCOCC4)n3)CC2)CC1	binding, competition with immobilised ligand	1 µM	89%
CC(=O)N1CCC(c2ccc(C(=O)NC3=NCCN3)cc2C(F)(F)F)CC1	cell-free assay, competition with immobilised ligand	1 µM	98%
COc1ncc2cc3ccccc3nc2c1C#N	cell-free assay, competition with immobilised ligand	5 µM	92%
O=C(c1ccc(Nc2nccc(-c3cc4ccccc4s3)n2)cc1)N1CCC(N2CCCC2)CC1	binding, competition with immobilised ligand	1 µM	95%
C[C@@]1(Cc2ccc(C#N)cc2)C(=O)N(c2cc(Cl)cc(Cl)c2)c2ncc(C(=O)NC3(c4nc(C5CCC5)no4)CC3)n21	cell-free assay, competition with immobilised ligand	1 µM	100%
COc1ccnn2ncc(-c3ccnc(N(C)C)n3)c12	binding, competition with immobilised ligand	1 µM	92%
O=C(N[C@H]1CCCCC/C=C\C2C[C@@]2(C(=O)O)NC(=O)[C@@H]2C[C@@H](Oc3ccncc3)CN2C1=O)OC1CCCC1 (stereo partly shown)	binding, competition with immobilised ligand	1 µM	100%
O=C(NCCCN1CCOCC1)c1ccc(Nc2nccc(-c3cc4ccccc4s3)n2)cc1	binding, competition with immobilised ligand	1 µM	98%
c1cnn2ncc(-c3ccnc(N4CCC45COC5)n3)c2c1	binding, competition with immobilised ligand	1 µM	100%
NS(=O)(=O)c1cc(NC(=O)C2(c3ccccc3Cl)CC2)ccc1Oc1cccc(Cl)c1	cell-free assay, competition with immobilised ligand	1 µM	68%
Cc1cnn2ncc(-c3ccnc(N(C)C)n3)c2c1	binding, competition with immobilised ligand	1 µM	100%
O=C(Nc1c[nH]nc1C(=O)NC1CCNCC1)c1cc(F)cc(F)c1	binding, competition with immobilised ligand	1 µM	97%
CN(c1nccc(-c2cnn3ncccc23)n1)C1CC1	binding	1 µM	89%
C[C@@H]1CN(c2ccc3ncc(-c4ccc5[nH]nc(C6CC6)c5c4)n3n2)C[C@H](C)O1	binding, competition with immobilised ligand	0.5 µM	100%
